Test results reported in ChEMBL document CHEMBL2021777 (J Med Chem, 2012).
The source made the active and inactive calls. The rule behind the calls is not given here.

Key:
[1] = molecular target: Neuronal acetylcholine receptor; alpha3/beta4 (Rattus norvegicus, UniProt P04757+P12392); assay: Displacement of [3H] epibatidine from rat alpha3beta4 nAChR by beta scintillation counting; type: protein-complex assay
[2] = molecular target: Neuronal acetylcholine receptor; alpha4/beta2 (Rattus norvegicus, UniProt P09483+P12390); assay: Displacement of [3H] epibatidine from rat alpha4beta2 nAChR by beta scintillation counting; type: protein-complex assay
[3] = molecular target: T1, Neuronal acetylcholine receptor; alpha4/beta2 (Homo sapiens, UniProt P17787+P43681); assay: Agonist activity at human alpha4beta2 nAChR expressed in SH-EP1 cells assessed as 86Rb+ ion efflux after 9.5 mins by flip-plate technique; type: functional, cell-based
Method in brief: (§1)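 SH-EP1 human epithelial cells stably transfected with separate human α4 and β2 subunit cDNAs express a mixed population of high-sensitivity (2:3 α4:β2) and low-sensitivity (3:2) α4β2-nAChRs. Cells were kept at low passage (1−26 from frozen stocks). Function was read as 86Rb+ ion flux.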

[4] = molecular target: T1, Neuronal acetylcholine receptor; alpha4/beta2; assay: Agonist activity at human high sensitive and low sensitive alpha4beta2 nAChR expressed in SH-EP1 cells assessed as 86Rb+ ion efflux by flip-plate technique relative to sazetidine-A; type: functional, cell-based
Method in brief: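 SH-EP1-hα4β2 cells (stably transfected human α4 and β2, low passage 1−26) express mixed high- and low-sensitivity α4β2-nAChRs. Efficacy was measured by 86Rb+ flux on this mixed population. High-sensitivity efficacy was extrapolated by defining a reference agonist as 100% full agonist at the HS receptor.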

[5] = molecular target: T1, Neuronal acetylcholine receptor; alpha4/beta2; assay: Antagonist activity at human alpha4beta2 nAChR expressed in SH-EP1 cells assessed as inhibition of carbamylcholine induced 86Rb+ ion efflux preincubated for 10 mins prior to carbamylcholine-induction measured after 5 mins by flip-plate technique; type: functional, cell-based; method in brief: as §1
[6] = molecular target: Neuronal acetylcholine receptors; alpha-3/beta-4, alpha-5, beta-2 (Homo sapiens) (UniProt P17787+P30926+P32297+P30532); assay: Agonist activity at alpha3beta4alpha5beta2 in human SH-SY5Y cells at 10 uM by 86Rb+ flux assay; type: functional, cell-based
Method in brief: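 Human neuroblastoma SH-SY5Y cells endogenously express α3β4* nAChRs (α3, β4, probably α5, sometimes β2); their α7 receptors give no signal under these conditions. Cells were kept at low passage (1−26 from frozen stocks). Function was read as 86Rb+ efflux, with agonist and antagonist modes tested up to 10 μM.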

[7] = test system: Mus musculus; assay: Ex-vivo beta2* nAChR receptor occupancy in mouse brain at 10 mg/kg, ip administered 30 mins prior to testing; type: functional; settings: route intraperitoneal
Method in brief: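 Mice dosed at 10 mg/kg, or water, by intraperitoneal injection 30 min before brain collection (the forced-swim time point); ex vivo β2*-nAChR occupancy measured in brain.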

[8] = molecular target: 5-hydroxytryptamine receptor 2B (Homo sapiens) (UniProt P41595); assay: Displacement of [3H]LSD from 5-HT2B at 10 uM
[9] = molecular target: T2, 5-hydroxytryptamine receptor 3A (Homo sapiens) (UniProt P46098); assay: Displacement of [3H]LY278584 from 5-HT3 at 10 uM
T2 sequence (whole entry): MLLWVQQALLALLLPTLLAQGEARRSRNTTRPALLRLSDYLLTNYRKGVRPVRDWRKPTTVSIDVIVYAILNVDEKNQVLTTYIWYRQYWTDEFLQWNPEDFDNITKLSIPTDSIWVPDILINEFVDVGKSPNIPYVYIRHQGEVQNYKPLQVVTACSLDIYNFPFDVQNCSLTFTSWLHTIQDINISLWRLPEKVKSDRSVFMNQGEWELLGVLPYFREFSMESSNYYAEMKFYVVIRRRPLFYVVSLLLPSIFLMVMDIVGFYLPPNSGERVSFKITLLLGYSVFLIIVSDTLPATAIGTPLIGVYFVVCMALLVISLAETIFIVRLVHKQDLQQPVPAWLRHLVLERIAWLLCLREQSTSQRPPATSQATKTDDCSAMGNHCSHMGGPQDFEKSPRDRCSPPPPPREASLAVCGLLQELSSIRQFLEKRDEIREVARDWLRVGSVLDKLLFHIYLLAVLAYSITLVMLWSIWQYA

[10] = molecular target: D(3) dopamine receptor (Homo sapiens) (UniProt P35462); assay: Displacement of [3H]N-methylspiperone from D3 at 10 uM
[11] = molecular target: T3, Muscarinic acetylcholine receptor M2 (Homo sapiens) (UniProt P08172); assay: Displacement of [3H]QNB from M2 receptor at 10 uM
T3 sequence (whole entry): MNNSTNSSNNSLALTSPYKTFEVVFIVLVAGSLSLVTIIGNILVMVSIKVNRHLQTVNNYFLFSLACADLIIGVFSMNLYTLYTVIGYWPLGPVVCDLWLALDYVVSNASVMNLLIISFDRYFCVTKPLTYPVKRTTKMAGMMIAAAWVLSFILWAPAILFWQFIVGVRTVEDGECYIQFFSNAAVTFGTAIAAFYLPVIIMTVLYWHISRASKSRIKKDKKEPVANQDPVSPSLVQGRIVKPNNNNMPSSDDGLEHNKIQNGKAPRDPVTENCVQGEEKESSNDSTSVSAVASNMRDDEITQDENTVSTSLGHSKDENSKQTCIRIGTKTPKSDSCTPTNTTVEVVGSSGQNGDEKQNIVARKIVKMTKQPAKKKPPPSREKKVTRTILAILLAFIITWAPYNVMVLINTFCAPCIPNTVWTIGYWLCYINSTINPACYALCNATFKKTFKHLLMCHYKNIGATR

[12] = molecular target: T4, Muscarinic acetylcholine receptor M4 (Homo sapiens) (UniProt P08173); assay: Displacement of [3H]QNB from M4 receptor at 10 uM
T4 sequence (whole entry): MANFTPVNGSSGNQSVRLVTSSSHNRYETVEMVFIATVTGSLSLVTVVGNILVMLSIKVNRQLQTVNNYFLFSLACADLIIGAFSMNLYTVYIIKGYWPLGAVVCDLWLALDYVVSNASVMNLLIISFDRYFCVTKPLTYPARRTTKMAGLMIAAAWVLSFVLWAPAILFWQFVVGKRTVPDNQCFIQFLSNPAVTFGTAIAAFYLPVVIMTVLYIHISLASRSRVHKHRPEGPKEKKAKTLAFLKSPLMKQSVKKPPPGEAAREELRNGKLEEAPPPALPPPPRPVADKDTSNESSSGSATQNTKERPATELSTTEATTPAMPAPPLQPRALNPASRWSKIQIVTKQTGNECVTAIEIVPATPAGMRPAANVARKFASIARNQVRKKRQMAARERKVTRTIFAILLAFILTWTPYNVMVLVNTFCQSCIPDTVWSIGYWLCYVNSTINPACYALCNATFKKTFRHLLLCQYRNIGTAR

[13] = molecular target: Sodium-dependent dopamine transporter (Homo sapiens) (UniProt Q01959); assay: Displacement of [3H]WIN35428 from DAT at 10 uM
[14] = Metabolic stability in mouse liver microsomes assessed as compound remaining at 1 uM after 1 hr; type: ADME, Microsome; settings: read-out: Stability
Method in brief: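 Compound at 1 μM incubated for 1 h with human or mouse liver microsomes; percent of parent remaining unchanged.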

[15] = Inhibition of CYP3A up to 10 uM; type: ADME
Method in brief: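 Percent inhibition of CYP isoforms (CYP1A, CYP2C9, CYP2C19, CYP2D6, CYP3A; CYP1A2 reported) with test compound at concentrations up to 10 μM.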

Chain of Neuronal acetylcholine receptors; alpha-3/beta-4, alpha-5, beta-2 (Homo sapiens) (P17787 whole entry, looked up): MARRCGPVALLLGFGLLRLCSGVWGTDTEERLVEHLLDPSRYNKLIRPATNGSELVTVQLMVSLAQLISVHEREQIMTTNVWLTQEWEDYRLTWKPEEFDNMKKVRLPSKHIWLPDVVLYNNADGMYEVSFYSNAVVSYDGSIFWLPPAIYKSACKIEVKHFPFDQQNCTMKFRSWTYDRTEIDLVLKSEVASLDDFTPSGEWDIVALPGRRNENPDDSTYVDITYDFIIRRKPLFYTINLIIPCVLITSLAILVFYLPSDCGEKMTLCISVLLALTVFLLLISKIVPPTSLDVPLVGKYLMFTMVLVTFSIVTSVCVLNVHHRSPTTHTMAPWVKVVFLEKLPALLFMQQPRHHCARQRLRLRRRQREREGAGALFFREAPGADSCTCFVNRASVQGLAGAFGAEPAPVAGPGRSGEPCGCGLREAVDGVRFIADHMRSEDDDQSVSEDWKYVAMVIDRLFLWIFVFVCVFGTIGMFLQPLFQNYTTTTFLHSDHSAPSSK
Chain of Neuronal acetylcholine receptors; alpha-3/beta-4, alpha-5, beta-2 (Homo sapiens) (P30532 whole entry, looked up): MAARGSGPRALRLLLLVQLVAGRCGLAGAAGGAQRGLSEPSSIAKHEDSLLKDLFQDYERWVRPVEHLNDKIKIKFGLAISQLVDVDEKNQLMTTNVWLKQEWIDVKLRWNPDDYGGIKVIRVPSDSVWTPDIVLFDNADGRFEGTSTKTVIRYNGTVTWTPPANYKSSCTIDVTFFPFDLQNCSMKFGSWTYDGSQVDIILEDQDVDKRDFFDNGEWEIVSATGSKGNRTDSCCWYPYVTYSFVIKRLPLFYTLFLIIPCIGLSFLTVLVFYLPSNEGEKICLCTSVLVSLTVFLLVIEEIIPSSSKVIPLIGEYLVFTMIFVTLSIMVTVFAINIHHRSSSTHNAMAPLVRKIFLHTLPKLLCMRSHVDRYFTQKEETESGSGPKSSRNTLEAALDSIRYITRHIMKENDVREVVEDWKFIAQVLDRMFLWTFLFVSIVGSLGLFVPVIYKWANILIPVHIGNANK
Chain of Neuronal acetylcholine receptors; alpha-3/beta-4, alpha-5, beta-2 (Homo sapiens) (P30926 whole entry, looked up): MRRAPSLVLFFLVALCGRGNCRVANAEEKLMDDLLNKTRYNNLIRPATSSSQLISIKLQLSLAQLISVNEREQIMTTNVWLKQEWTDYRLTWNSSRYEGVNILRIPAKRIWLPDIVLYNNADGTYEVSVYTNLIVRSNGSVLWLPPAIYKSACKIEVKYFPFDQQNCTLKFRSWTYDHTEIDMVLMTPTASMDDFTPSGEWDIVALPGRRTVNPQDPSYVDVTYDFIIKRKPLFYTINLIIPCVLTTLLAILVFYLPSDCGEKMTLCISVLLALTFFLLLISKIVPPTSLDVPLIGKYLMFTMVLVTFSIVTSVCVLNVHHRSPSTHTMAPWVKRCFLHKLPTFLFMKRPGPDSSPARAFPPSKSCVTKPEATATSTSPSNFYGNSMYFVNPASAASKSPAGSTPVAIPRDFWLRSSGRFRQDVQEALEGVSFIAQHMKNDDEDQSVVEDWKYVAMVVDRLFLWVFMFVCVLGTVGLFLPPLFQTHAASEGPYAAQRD
Chain of Neuronal acetylcholine receptors; alpha-3/beta-4, alpha-5, beta-2 (Homo sapiens) (P32297 whole entry, looked up): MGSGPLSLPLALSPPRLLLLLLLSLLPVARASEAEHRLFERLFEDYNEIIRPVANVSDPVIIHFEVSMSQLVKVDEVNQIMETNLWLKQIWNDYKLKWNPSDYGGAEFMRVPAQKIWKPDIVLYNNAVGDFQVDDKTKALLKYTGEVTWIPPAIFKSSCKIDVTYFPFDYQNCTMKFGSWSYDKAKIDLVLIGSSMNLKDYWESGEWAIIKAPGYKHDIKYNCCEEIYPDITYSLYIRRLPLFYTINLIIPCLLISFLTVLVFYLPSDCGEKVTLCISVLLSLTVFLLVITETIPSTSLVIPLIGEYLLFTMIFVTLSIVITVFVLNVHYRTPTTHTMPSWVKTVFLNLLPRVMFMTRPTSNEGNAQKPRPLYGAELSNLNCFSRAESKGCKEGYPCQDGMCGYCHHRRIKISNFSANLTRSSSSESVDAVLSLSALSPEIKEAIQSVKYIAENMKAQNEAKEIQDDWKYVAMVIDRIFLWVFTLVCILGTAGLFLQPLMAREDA
T1 sequence (P17787 whole entry): as the sequence (P17787 whole entry, looked up) above
T1 sequence (P43681 whole entry): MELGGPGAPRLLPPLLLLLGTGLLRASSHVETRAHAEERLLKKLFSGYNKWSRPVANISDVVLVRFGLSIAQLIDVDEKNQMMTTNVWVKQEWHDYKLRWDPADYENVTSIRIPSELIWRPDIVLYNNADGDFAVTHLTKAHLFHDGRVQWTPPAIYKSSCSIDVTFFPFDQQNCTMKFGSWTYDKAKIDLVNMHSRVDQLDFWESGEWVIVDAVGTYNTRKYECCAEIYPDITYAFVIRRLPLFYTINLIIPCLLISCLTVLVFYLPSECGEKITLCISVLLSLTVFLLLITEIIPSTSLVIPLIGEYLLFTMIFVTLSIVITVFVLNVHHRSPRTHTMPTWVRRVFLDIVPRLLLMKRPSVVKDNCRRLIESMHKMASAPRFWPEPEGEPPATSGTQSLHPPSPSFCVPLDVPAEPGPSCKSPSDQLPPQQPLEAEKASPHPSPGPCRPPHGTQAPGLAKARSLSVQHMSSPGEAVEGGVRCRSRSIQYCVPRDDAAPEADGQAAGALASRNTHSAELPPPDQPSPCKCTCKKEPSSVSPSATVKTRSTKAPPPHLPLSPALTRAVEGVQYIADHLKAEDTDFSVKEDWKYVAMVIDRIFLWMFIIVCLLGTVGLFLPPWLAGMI
Chain of Neuronal acetylcholine receptor; alpha4/beta2 (Rattus norvegicus, UniProt P09483+P12390) (P09483 whole entry): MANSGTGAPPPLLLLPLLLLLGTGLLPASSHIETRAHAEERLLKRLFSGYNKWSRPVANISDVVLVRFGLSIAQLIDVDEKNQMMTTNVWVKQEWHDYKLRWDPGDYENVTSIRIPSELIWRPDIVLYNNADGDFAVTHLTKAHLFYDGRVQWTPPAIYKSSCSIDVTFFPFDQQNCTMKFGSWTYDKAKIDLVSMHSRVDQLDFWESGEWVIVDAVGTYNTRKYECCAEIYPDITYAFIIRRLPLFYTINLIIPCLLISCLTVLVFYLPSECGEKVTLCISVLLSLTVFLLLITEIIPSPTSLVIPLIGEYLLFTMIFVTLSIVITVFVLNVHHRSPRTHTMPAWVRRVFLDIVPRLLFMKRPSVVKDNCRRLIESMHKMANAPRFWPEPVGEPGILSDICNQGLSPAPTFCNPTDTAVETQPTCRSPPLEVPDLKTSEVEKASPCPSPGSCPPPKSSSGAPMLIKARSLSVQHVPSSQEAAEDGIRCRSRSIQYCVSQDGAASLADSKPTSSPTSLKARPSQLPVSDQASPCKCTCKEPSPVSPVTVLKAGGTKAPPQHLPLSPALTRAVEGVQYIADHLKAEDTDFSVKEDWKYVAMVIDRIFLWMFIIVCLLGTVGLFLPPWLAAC
Chain of Neuronal acetylcholine receptor; alpha4/beta2 (Rattus norvegicus, UniProt P09483+P12390) (P12390 whole entry): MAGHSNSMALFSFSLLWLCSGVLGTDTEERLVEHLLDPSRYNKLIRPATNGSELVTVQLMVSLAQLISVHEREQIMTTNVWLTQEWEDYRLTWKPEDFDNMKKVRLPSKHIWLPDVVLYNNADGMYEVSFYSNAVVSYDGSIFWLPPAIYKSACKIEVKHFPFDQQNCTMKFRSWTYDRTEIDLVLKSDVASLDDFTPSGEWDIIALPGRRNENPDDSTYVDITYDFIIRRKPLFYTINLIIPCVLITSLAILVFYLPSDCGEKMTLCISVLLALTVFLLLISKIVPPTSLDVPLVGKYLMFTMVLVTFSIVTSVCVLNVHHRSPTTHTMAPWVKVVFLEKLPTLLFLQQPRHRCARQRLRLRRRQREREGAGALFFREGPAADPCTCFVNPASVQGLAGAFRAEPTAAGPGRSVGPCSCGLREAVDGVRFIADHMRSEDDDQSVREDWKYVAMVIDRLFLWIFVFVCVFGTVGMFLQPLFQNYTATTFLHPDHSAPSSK
Chain of Sodium-dependent dopamine transporter (Homo sapiens) (Q01959 whole entry): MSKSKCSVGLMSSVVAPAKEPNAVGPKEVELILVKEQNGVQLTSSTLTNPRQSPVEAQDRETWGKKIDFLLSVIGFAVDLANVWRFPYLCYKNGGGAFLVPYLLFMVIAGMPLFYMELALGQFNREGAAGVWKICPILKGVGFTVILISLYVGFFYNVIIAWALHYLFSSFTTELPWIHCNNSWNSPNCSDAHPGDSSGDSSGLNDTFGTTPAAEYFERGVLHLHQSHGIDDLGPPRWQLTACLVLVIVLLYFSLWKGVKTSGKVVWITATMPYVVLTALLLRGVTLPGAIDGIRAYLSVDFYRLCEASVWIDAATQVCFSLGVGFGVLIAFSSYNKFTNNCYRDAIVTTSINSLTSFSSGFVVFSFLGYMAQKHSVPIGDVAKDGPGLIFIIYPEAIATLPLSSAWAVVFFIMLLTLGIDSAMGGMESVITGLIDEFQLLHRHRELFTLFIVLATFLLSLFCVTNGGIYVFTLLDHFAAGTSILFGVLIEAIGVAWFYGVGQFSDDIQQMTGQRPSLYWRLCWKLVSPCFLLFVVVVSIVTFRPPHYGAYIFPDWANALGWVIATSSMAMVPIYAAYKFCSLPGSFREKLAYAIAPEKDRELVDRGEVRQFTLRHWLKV
Chain of D(3) dopamine receptor (Homo sapiens) (P35462 whole entry): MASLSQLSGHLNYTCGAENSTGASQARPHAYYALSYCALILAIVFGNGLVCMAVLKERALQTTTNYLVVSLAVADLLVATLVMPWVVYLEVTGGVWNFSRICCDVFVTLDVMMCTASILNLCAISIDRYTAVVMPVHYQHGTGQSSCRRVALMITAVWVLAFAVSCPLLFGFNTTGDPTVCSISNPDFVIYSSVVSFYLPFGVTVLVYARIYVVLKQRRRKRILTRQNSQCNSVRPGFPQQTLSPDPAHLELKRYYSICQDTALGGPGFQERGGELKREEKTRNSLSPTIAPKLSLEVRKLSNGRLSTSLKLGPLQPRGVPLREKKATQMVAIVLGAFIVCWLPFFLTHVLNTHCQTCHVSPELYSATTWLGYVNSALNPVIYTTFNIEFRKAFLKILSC

SMILES	Ki [1]	Ki [2]	EC50 [3]	Efficacy [4]	IC50 [5]	Activity [6]	Activity [7]	inhibition [8]	inhibition [9]	inhibition [10]	inhibition [11]	inhibition [12]	inhibition [13]	remaining at 1 h, 1 µM [14]	inhibition (INH) [15]
CNC(=O)OCC[C@H]1C[C@@H]1c1cncc(OC[C@@H]2CCN2)c1	> 10000 nM	0.6 nM	15.7 nM	17%	18.2 nM	inactive	65%	48.7%	23.5%	12.3%	-0.6%	29.2%	63%	98%	<= 25%
OCC[C@H]1C[C@@H]1c1cncc(OC[C@@H]2CCN2)c1	6520 nM	0.1 nM	10.2 nM	21%	9.4 nM	inactive	85%	18.2%	38.3%	66.2%	-8.4%	-3.7%	43.7%	80%	<= 25%
COCC[C@H]1C[C@@H]1c1cncc(OC[C@@H]2CCN2)c1	> 10000 nM	0.1 nM	17.5 nM	6%	5.6 nM	inactive	85%	24.7%	42.4%	84.5%	0.5%	0.7%	21.7%	84%	<= 25%
